The source of these data is ChEMBL document CHEMBL1121715, “New antiarrhythmic agents. 4. 1'-(Aminoalkyl)-1,2,3,4-tetrahydronaphthalene-1-spiro-3'-pyrrolidine-2',5'-dione derivatives” (J Med Chem, 1981).

Several values for one entry are separate records, joined by “and”; a condition that tells them apart may be missing. Equal entries are not always repeated.

A short description of data set [1]: Total body clearance was measured at given dose. The class given is ADME. A digest of the protocol:
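Blood levels came from the iv-infused dogs, measured by GC-FID after methylene chloride extraction and heptafluorobutyryl derivatization with an internal standard. Total body clearance was total dose divided by the blood-level AUC (zero to infinity); volume of distribution was clearance divided by the elimination rate constant.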

Data set [2] in a line: Volume of distribution was measured at given dose of 25 umol/kg. To be noted: in vivo. Type of data set: ADME, organism-based. Put shortly:
(§1)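 In dogs given iv infusions, blood samples were alkaline-extracted (pH 10.3) into methylene chloride and derivatized with heptafluorobutyrylimidazole. Concentrations were measured by GC-FID against an internal standard using standard curves. Clearance was total dose ÷ blood-level AUC (zero to infinity), and volume of distribution was clearance ÷ elimination rate constant.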

Data set [3] can be described thus: Volume of distribution was measured at given dose of 29 umol/kg. Type of data set: ADME, organism-based. To be noted: in vivo. Put shortly: as §1
In data set [4] the test system is Canis familiaris. Nature of the data set: MABP value was measured in anesthetized dog at given dose. Type of data set: functional, Canis lupus familiaris.
The species named for data set [5] is Canis familiaris. Nature of the data set: (§2) Total dose of the compound. The class given is functional, Canis lupus familiaris. Put shortly: (§3)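 Adult female dogs (6.7–14.5 kg) had two-stage ligation of the left anterior descending coronary artery the day before testing. After control ventricular rate, % ectopic beats and mean arterial pressure were recorded, the drug (HCl salt, isotonic solution) was infused iv without anesthesia at 0.1, 0.5 or 1.0 (mg/kg)/min, mostly 0.5. Infusion continued until the arrhythmia was abolished or cardiovascular/CNS toxicity appeared. Cumulative dose is given in mmol/kg; toxicity included convulsion and P-R prolongation ≥25%.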

Data set [6] is filed under the species Canis familiaris. Nature of the data set: Blood level was measured in […] at 0.004 dose. Type of data set: functional, Canis lupus familiaris.
Data set [7] deals with Canis familiaris. Nature of the data set: Blood level was measured in anesthetized dog at 0.014 dose. Type of data set: functional, Canis lupus familiaris.
In data set [8] the test system is Canis familiaris. Kind of data set: % ectopic beats was measured in anesthetized dog at 0.014 dose. The class given is functional, Canis lupus familiaris, Heart. To be noted: in the assay text read “unanesthetized” for “anesthetized”. Put shortly: (§4)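 Adult female dogs (6.7–14.5 kg) had the left anterior descending coronary artery ligated in two stages the day before testing. Dogs were unanesthetized. Ectopic beats (% of ventricular rate) and mean arterial pressure were read at maximal antiarrhythmic effect against the cumulative dose.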

Data set [9] deals with Canis familiaris. Nature of the data set: % ectopic beats was measured in anesthetized dog at 0.028 dose. To be noted: in the assay text read “unanesthetized” for “anesthetized”. The class given is functional, Canis lupus familiaris, Heart. A digest of the protocol: as §4
The species named for data set [10] is Canis familiaris. The description is as §2. Type of data set: functional, Canis lupus familiaris. A digest of the protocol:
as §3
The source holds these as a separate data set.

For data set [11], the system named is Canis familiaris. Nature of the data set: Ventricular rate was measured in anesthetized dog at 0.004 dose. The class given is functional, Canis lupus familiaris, Heart. To be noted: in the assay text read “unanesthetized dog” for “anesthetized dog”. Put shortly: as §3
The subject of data set [12] is Canis familiaris. Kind of data set: Ventricular rate was measured in anesthetized dog at 0.014 dose. Type of data set: functional, Canis lupus familiaris, Heart. Particulars: in the assay text read “unanesthetized dog” for “anesthetized dog”. Put shortly:
as §3

For data set [13], the species on record is Canis familiaris. Nature of the data set: Ventricular rate was measured in […] at 0.028 dose. The class given is functional, Canis lupus familiaris, Heart. Put shortly:
as §3

The species entered for data set [14] is Mus musculus. Kind of data set: Percentage toxicity measured as ataxia. Type of data set: organism-based. To be noted: in vivo. Put shortly: (§5)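 Mice (groups of 10) were dosed sc with drug in 0.9% saline and watched for 20 min for overt toxicity (ataxia, convulsions, loss of righting reflex, death) before chloroform exposure.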
The nature of data set [15]: Percentage toxicity measured as death of mice. Type of data set: organism-based. Further details: concentration or dose not given beside the values. To be noted: mouse, in vivo; read-out: Death.
For data set [16], the species on record is Mus musculus. Nature of the data set: Percentage toxicity measured as loss of righting reflex. Type of data set: organism-based. Particulars: in vivo. Put shortly: as §5
The test system of data set [17] is Mus musculus. Nature of the data set: Protection against chloroform induced arrhythmias was measured in mice after sc administration at given dose. Type of data set: functional. A digest of the protocol:
(§6)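 Groups of 10 unanesthetized mice got sc injection of drug in 0.9% saline. After 20 min observation they were placed one by one in chloroform-vapor-saturated air. When breathing stopped, the thorax was opened and the heart inspected by eye; coordinated ventricular contractions counted as protected.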

The test system of data set [18] is Mus musculus. Nature of the data set: Protection against chloroform induced arrhythmias in mice after subcutaneous administration at 100 mg/kg dose. Type of data set: functional. Put shortly: as §6
The species named for data set [19] is Mus musculus. Nature of the data set: Percentage toxicity measured as convulsions. To be noted: in vivo. The class given is organism-based. A digest of the protocol:
as §5

Data set [20] is described as follows: Maximal concentration in dogs after intravenous administration. Particulars: dog, in vivo.
A short description of data set [21]: Maximal concentration in dogs after 29 umol/kg intravenous dose. To be noted: dog, in vivo.
In data set [22] the test system is Canis familiaris. Kind of data set: % ectopic beats was measured in unanesthetized dog at 0.004 dose.
The subject of data set [23] is Canis familiaris. Nature of the data set: MABP value was measured in anesthetized dog at 0.21+/-0.19 dose. Type of data set: functional, Canis lupus familiaris.
Data set [24] is filed under the species Canis familiaris. Nature of the data set: The dose at which toxicity was measured. To be noted: dog, in vivo. The class given is organism-based, Canis lupus familiaris. Put shortly: as §3
Data set [25] relates to Canis familiaris. Nature of the data set: Ventricular rate was measured in anesthetized dog at 0.21+/-0.19 dose. The class given is functional, Canis lupus familiaris, Heart. To be noted: in the assay text read “unanesthetized” for “anesthetized”. A digest of the protocol:
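Adult female dogs (6.7–14.5 kg) had ventricular arrhythmias from two-stage ligation of the left anterior descending coronary artery the day before. Ventricular rate (bpm) was read at maximal antiarrhythmic effect against cumulative dose.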

The test system of data set [26] is Mus musculus. Kind of data set: Protection against chloroform induced arrhythmias was measured in mice after sc administration at given dose. Type of data set: functional. Particulars: Mus musculus, sc; read-out: ED50. A digest of the protocol: as §6
Data set [27] concerns Canis familiaris. Nature of the data set: % ectopic beats was measured in anesthetized dog at 0.21+/-0.19 dose; 4+/-3. Type of data set: functional, Canis lupus familiaris, Heart.
In data set [28] the test system is Mus musculus. Nature of the data set: Ataxia was measured in mice after sc administration at given dose. Type of data set: functional. A digest of the protocol: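 Mice in groups of 10 received drug sc in 0.9% saline and were watched 20 min for overt toxicity before chloroform exposure. At least three doses were given.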

The clearance is the volume of plasma or blood freed of the substance per unit of time. In general, Vd refers to a proportionality between amount in the body and measured concentration, not a real space. By ED50 is commonly meant the dose at which the effect has come halfway, by size or by number of responders. As a reminder, the Cmax is the highest concentration seen after dosing. In the case of `CCN(CC)CCCN1C(=O)CC2(CCCc3ccc(O)cc32)C1=O` (centres undefined), the ClB in data set [1] was determined as 6.06 mL/min/kg. Also, the clearance in data set [1] (ClB) amounted to 3.81 mL/min/kg. The Vd worked out at 1.58 L/kg in [2] and 1.6 L/kg in data set [3]. Moreover, in the data set with Canis familiaris [4], the MABP was 85 mmHg and 125 mmHg. Besides, the Dose in the data set listed under Canis familiaris [5] amounted to 29 µM/kg; in the data set listed under Canis familiaris [10], 25 µM/kg. Further, the values for the Blood level in the data set listed under Canis familiaris [6] and in the data set with Canis familiaris [7] were 0.019 uM ml-1 and 0.01 uM ml-1, respectively. Besides, the Etopic beats amounted to 0% with Canis familiaris [8] and 6% in the data set with Canis familiaris [9]. The Ventricular rate in the data set with Canis familiaris [11] is given as 168 beats min-1; with Canis familiaris [12], 150 beats min-1; in the data set filed under Canis familiaris [13], 153 beats min-1. Moreover, the Ataxia in the data set listed under Mus musculus [14] was 0%. The mortality in data set [15] is 0%. Besides, the “Loss of righting reflex” value in the data set listed under Mus musculus [16] was 0%. This compound came in with an ED50 in the data set with Mus musculus [17] of 90 µmol/kg. Besides, the Protection with Mus musculus [18] was 80%. Also, the Convulsion in the data set listed under Mus musculus [19] was 0%. For the same compound, the highest concentration (Cmax) in data set [20] is 31 µM; in data set [21], 15 µM. Besides, the Ectopic beats in the data set on Canis familiaris [22] is 3%.
The compound `CCN(CC)CC(=O)Nc1c(C)cccc1C` [LIDOCAINE] registered an MABP in the data set with Canis familiaris [23] of 101 mmHg. Also, in the data set listed under Canis familiaris [24], the Cumulative dose is given as 0.27. Besides, in the data set on Canis familiaris [25], the Ventricular rate came out at 133 beats min-1. The compound also registered an Ataxia in the data set filed under Mus musculus [14] of 100%. Further, the mortality in [15] was 0%. In addition, the “Loss of righting reflex” value in the data set filed under Mus musculus [16] is given as 100%. Also, the values for the ED50 in the data set with Mus musculus [26] and in the data set with Mus musculus [28] were 260 µmol/kg and 180 µmol/kg, respectively. Also, the Protection with Mus musculus [18] is 100%. The compound also had a Convulsion in the data set filed under Mus musculus [19] of 100%. Moreover, the Etopic beats with Canis familiaris [27] is given as 4%.
